Bioassay records from PubChem BioAssay.
SENP1 FRET inh – human SENP1 catalytic domain inhibitors, primary screen, biochemical, FRET, uHTS; Sentrin-specific protease 1 (Homo sapiens), Q9P0U3; recombinant SENP1 catalytic domain, CyPet-SUMO1-YPet FRET cleavage; inhibition, % at 10 µM; hit rate 0.21% among 360,000; AID 624204, 2012;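 active = inhibition at least 30% at 10 µM, raw YFP signal under a set limit, fluorescence ratio 0.5 to 1.5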;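 also: 0% = enzyme with DMSO and 100% = no enzyme wells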
Target sequence (Q9P0U3 419-644 limits assumed): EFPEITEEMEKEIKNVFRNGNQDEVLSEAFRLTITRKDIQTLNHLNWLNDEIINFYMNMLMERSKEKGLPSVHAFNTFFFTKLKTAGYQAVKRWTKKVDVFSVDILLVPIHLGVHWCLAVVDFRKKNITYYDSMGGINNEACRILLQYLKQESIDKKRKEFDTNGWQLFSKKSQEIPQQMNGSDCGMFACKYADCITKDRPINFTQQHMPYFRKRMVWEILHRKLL
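Assay system: hSENP1 catalytic domain, recombinant. Amount: SENP1 enzyme, 20 pM final. Schedule: 50 min reaction, RT, dark. Technique: FRET, CFP and YFP emission. Control set: no-enzyme wells low, DMSO-plus-enzyme wells high control.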
SENP6 inh – SENP6 protease inhibitors, primary screen, biochemical, luminescence, uHTS; Recombinant SENP6 catalytic domain, aminoluciferin luminescence; inhibition, % at 10 µM; hit rate 1.8% among 330,000;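 active = inhibition above about 50% at the single tested dose, limit read from the data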;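 also: plate controls were DMSO wells with enzyme for no effect and DMSO wells lacking enzyme for full effect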
Target sequence (Q9GZR1 628-1112 limits assumed): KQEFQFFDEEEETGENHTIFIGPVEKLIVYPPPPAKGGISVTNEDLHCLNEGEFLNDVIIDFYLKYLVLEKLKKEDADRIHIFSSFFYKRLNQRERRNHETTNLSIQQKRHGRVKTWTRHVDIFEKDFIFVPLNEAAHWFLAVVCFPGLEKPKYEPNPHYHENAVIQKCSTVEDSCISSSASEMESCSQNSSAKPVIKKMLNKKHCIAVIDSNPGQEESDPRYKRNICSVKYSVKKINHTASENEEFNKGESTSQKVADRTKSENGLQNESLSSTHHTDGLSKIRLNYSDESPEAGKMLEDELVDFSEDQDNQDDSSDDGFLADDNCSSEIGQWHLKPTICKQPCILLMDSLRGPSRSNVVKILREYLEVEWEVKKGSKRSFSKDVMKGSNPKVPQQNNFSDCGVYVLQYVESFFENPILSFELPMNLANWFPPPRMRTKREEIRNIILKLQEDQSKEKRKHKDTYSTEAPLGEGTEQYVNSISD
SENP8 block-1 – human SENP8 protease inhibitors, primary screen, biochemical, fluorescence, Nedd8 protein substrate, uHTS | Sentrin-specific protease 8 (Homo sapiens), Q96LD8 | recombinant SENP8 | inhibition, % at 20 µM | hit rate 0.64% among 360,000 | AID 602440, 2012; in the data active = inhibition mostly above about 40%, no sharp cut-off; inactive = mostly below about 27%
SENP8 block-2 – SENP8 protease inhibitors, primary screen, biochemical, luminescence; Sentrin-specific protease 8 (Homo sapiens), Q96LD8; purified SENP8, Z-RLRGG-aminoluciferin cleavage; inhibition, % at 10 µM; hit rate 1.2% among 330,000; in the data active = inhibition above about 50%
Apaf-1 inh – inhibitors of human Apaf-1 apoptosome, primary screen, biochemical, DEVD-Rh110 fluorescence, uHTS; Apoptotic protease-activating factor 1 (Homo sapiens), O14727; AID 489030, 2010; hit rate 0.71% among 330,000; inhibition, % at 20 µM; reconstituted apoptosome caspase-3 activity; active = inhibition of at least 40% at 20 µM;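 also: plate controls were DMSO wells for no effect and DEVD-CHO caspase inhibitor wells for full effect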
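Material: reconstituted apoptosome with Apaf-1, cytochrome c, caspase-9, procaspase-3, dATP; medium: pH 7.5 Hepes buffer with CHAPS, BSA, DTT; also added: cytochrome c and DEVD-Rh110 substrate; timing: 30 min plus 50 min, RT; signal: Rh110 fluorescence intensity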
SENP7 block – SENP7 protease inhibitors, primary screen, biochemical, luminescence, uHTS; Sentrin-specific protease 7 (Homo sapiens), Q9BQF6; recombinant SENP7, Z-RLRGG-aminoluciferin luminescence, 40 min; inhibition, % at 5 µM; hit rate 1.5% among 330,000;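 active = inhibition above about 50% at the single test dose, limit read from the data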;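 also: plate controls were DMSO with enzyme for no effect and no enzyme buffer wells for full effect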
SENP1 conf – human SENP1 catalytic domain inhibitors, confirmation, biochemical, FRET endpoint, single concentration; recombinant SENP1, CyPet-SUMO1-YPet FRET cleavage; hit rate 34% among 520; inhibition, % at 10 µM; shares compounds with SENP1 FRET inh; in the data active = inhibition mostly above about 35%, no sharp cut-off; inactive = mostly below about 32%;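 also: 0% = enzyme with DMSO and 100% = no enzyme control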
SENP1 kin conf – human SENP1 catalytic domain inhibitors, confirmation, biochemical, kinetic FRET, single concentration | shares compounds with SENP1 FRET inh | recombinant SENP1, CyPet-SUMO1-YPet FRET kinetic cleavage | inhibition, % at 10 µM | hit rate 26% among 520 | AID 651690, 2012; in the data active = inhibition mostly above about 32%, no sharp cut-off; inactive = mostly below about 29%;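 also: 0% = DMSO with enzyme and 100% = no enzyme substrate only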
* hit, by the source's call; / = no result shown. An excerpt weighted towards active compounds, which were near 2.9% of everything screened.

SMILES	SENP1 FRET inh	SENP6 inh	SENP8 block-1	SENP8 block-2	Apaf-1 inh	SENP7 block	SENP1 conf	SENP1 kin conf
Cc1noc(C)c1C(=O)OCC(=O)Nc1ccccc1SCC#N	43.5*	-7.3	5.5	-17.5	9.6	-2.4	17.4	13.7
c1ccc(SC23CCCCN(CCC2)C32OCCO2)cc1 (stereo unspecified)	0.7	/	9.2	/	/	/	/	/
CCCCN1C(=N)N([C@@H](C)CN2CCC[C@H]2CN2C(N)=NC[C@H]2C(C)C)C[C@H]1[C@H](C)CC	-0.7	-11.4	4.0	3.4	-12.3	-1.8	/	/
CN1/C(=C/C=C(C#N)C#N)C=Cc2ccccc21	97.0*	-14.6	22.3	-1.2	-14.7	11.1	8.7	8.7
COCCN(Cc1ccco1)C(=O)Cn1ncc2c(=O)oc3ccccc3c21	-0.8	7.6	35.5	8.0	-23.3	-6.8	/	/
FC(F)(F)c1ccccc1-c1nc(-c2ccncc2)no1	2.6	13.1	5.4	-4.1	0.0	3.7	/	/
Nc1nc(N)c2sc3nc(C(F)(F)F)cc(C(F)(F)F)c3c2n1	67.9*	5.3	5.4	4.3	6.2	7.5	34.5*	25.2
CC12CCC(=O)N1C(C(=O)Nc1ccccc1N1CCCC1)CS2 (stereo unspecified)	-0.9	/	20.9	/	/	/	/	/
CC(C)CC(=O)NS(=O)(=O)c1ccc(N)cc1	2.5	-14.9	14.7	0.8	-7.7	-3.9	/	/
Oc1ccccc1NCC(O)Cn1ccc2ccccc21 (stereo unspecified)	37.5*	10.2	29.8	1.3	4.1	5.3	5.5	0.9
O=C1CCCC2=C1Sc1ccc(Cl)cc1N2	72.1*	-15.4	28.1	-5.0	-4.1	-3.2	93.3*	50.3*
CCN1/C(=C\C(=S)Nc2ccccc2)Sc2ccccc21	-6.9	-27.3	12.2	-22.6	-3.5	7.2	/	/
Cn1c(=O)c2sccc2n2c(CCCC(=O)N3CCN(c4ccccn4)CC3)nnc12	-2.7	-3.9	4.1	-2.2	-7.0	2.0	/	/
CCOC(=O)/C(C#N)=C/C=C1\C=Cc2ccccc2N1CC	51.6*	-20.7	24.8	7.4	14.9	-2.1	71.2*	39.0*
O=c1c2ccccc2ncn1Cc1cccc2ccccc12	1.1	-15.1	1.5	-11.6	-0.9	-7.1	/	/
CCN(CC)S(=O)(=O)c1ccc(N2CCOCC2)c(NC(=O)c2ccc(C#N)cc2)c1	35.9*	-4.9	1.2	-4.4	11.7	-7.9	0.3	8.8
COc1ccc(-c2c(Sc3ccccc3)c3cc(-c4ccc(OC)c(F)c4)ccc3n2C)cc1	29.9*	/	-201.7	/	/	/	-35.4	3.5
CCOc1ccc2oc(C(=O)Nc3ccc(N4CCOCC4)cc3)c(C)c2c1	-5.6	3.1	-23.8	-0.7	14.3	2.2	/	/
Cc1cc(C)cc(C(=O)Nc2nc3ccccc3[nH]2)c1	-1.2	2.3	-2.5	-24.2	14.4	-11.1	/	/
CC(C)(C)NC(=O)NC(=O)Cn1ccsc1=N	1.0	-14.7	10.4	-3.2	2.8	2.6	/	/
CCOC(=O)c1cc(C(C)=O)n2ccccc12	-10.1	-19.0	-30.4	-0.6	-9.4	-1.8	/	/
CCS(=O)(=O)N1CCC2(CC1)OCCN2S(=O)(=O)c1ccccc1	0.2	/	8.9	/	/	/	/	/
CN(C)CCN1C(=O)C(O)=C(C(=O)c2cc3ccccc3o2)C1c1ccc(N(C)C)cc1 (stereo unspecified)	30.8*	-18.6	-2.5	-1.3	17.3	-9.0	7.8	-4.7
COc1cc(Cn2c3ccc(NC(=O)CCc4ccccc4)cc3c(=O)n2C)ccc1F	32.9*	/	-458.2	/	/	/	3.8	4.8
COc1cccc(CNC(=O)Cc2ccc(-c3ccccc3)cc2)c1	55.2*	18.0	-27.0	7.7	14.3	1.2	18.1	20.1
SMILES	SENP1 FRET inh	SENP6 inh	SENP8 block-1	SENP8 block-2	Apaf-1 inh	SENP7 block	SENP1 conf	SENP1 kin conf
N#CCSc1ccccc1NC(=O)COC(=O)CCNC(=O)c1ccc([N+](=O)[O-])cc1	32.1*	-12.8	-0.2	0.9	6.8	2.9	8.4	6.1
C1CCN(CC2CCCCN2)CC1 (stereo unspecified)	45.5*	/	3.9	/	/	/	-2.1	0.6
COc1ccc(C2=NOC(C(=O)Nc3ccc4c(c3)OCCO4)C2)cc1OC (stereo unspecified)	0.4	22.3	9.5	6.2	-0.8	3.7	/	/
Cc1ccccc1Nc1ncc(C#N)c(N)n1	-8.3	-9.9	6.4	-16.7	4.3	-11.6	/	/
CC(C)Oc1ccc(S(=O)(=O)N2CCOCC2)cc1NC(=O)C1COc2ccccc2O1 (stereo unspecified)	1.0	10.3	5.8	10.3	7.2	9.9	/	/
CCOc1cc(N2CCOCC2)c(OCC)cc1NC(=O)CN1CCSC1=O	2.4	8.6	7.0	7.5	-3.2	8.0	/	/
Cn1c(=O)c2c(-c3ccccc3)n(-c3ccc(N)cc3)cc2n(C)c1=O	45.2*	/	60.4*	/	/	/	24.1	9.3
CC(=O)c1ccc(NC(=O)COC(=O)c2ccccc2N=Nc2ccc(N(C)C)cc2)cc1	3.5	1.2	28.2	6.4	6.4	8.8	/	/
O=C1c2cc(CO)cc(O)c2C(=O)c2c(O[C@@H]3OC(CO)[C@@H](O)[C@@H](O)[C@@H]3O)cccc21 (stereo partly specified)	42.6*	8.1	54.0*	-4.9	-3.8	-1.2	45.5*	30.1
COc1ccc2nc3ccccc3nc2c1NC(=O)c1ccc(Br)cc1	92.1*	-3.9	23.7	2.0	-1.2	4.4	104.8*	59.6*
O=C1C=C(O)c2cccc3cccc1c23	45.2*	19.0	21.7	5.8	-6.5	-3.0	66.5*	41.9*
OCCN(CCO)c1ccc(C(c2ccc(Cl)cc2)c2ccc(N(CCO)CCO)cc2Cl)c(Cl)c1	-2.5	-24.0	-291.1	-7.5	-9.5	-6.8	/	/
COc1ccc(CNC(=O)[C@H](Cc2ccccc2)NC(=O)C2CCNCC2)cc1	3.3	-5.0	7.0	3.3	-1.2	-8.4	/	/
CC(=O)c1ccccc1Oc1nc(CN2CCOCC2)nc2scc(-c3cccs3)c12	44.1*	-8.4	18.5	-2.0	14.4	-7.3	52.4*	33.0*
Cc1ccc(S(=O)(=O)NCCNC(=O)c2ccc(C)nc2)cc1	-3.0	0.5	13.4	0.1	-1.1	2.8	/	/
